Source: ChEMBL document CHEMBL3045276, “Synthesis and biological activity of some novel trifluoromethyl-substituted 1,2,4-triazole and bis(1,2,4-triazole) Mannich bases containing piperazine rings” (2010)

Tests used:
Format in all cases: functional
Echinochloa crus-galli [1] = assay: Herbicidal activity against Echinochloa crus-galli (barnyard grass) assessed as inhibition of seedling growth at 10 ug/mL at 28 degC
In short: (§1)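 Ten barnyardgrass seeds placed in cup over glass beads and filter paper holding 5 mL aqueous test solution (emulsified if needed); germinated 65 h at 28 ± 1 °C under light. Mean above-ground seedling height per cup measured; inhibition percentage derived.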

Ascochyta = assay: Fungicidal activity against Ascochyta […] in cucumber plant two seed leaves stage assessed as control efficacy from disease indices at 500 ug/mL at 18 to 30 degC and above 80%RH relative to control; settings: read-out: GI
In short: (§2)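 Cucumber seeds germinated (soaked 2 h in water at 50 °C, kept moist 24 h at 28 °C) and grown in 1:1 vermiculite/peat; two-seed-leaf plants sprayed at 500 μg/mL, then inoculated 2 h later by spraying conidial (C. cassiicola, A. citrullina, P. cubensis), bacterial (P. syringae) or mycelial (S. sclerotiorum) suspension. Held 18-30 °C, >80% RH; four repeats; control efficacy = (CK−PT)/CK×100 from disease indices once untreated plants fully symptomatic.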

Sclerotinia sclerotiorum = assay: Fungicidal activity against Sclerotinia sclerotiorum in cucumber plant two seed leaves stage assessed as control efficacy from disease indices at 500 ug/mL at 18 to 30 degC and above 80%RH relative to control; settings: read-out: GI; in short: as §2
[2] = test system: Brassica rapa subsp. oleifera; assay: Herbicidal activity against Brassica rapa subsp. oleifera assessed as inhibition of root growth at 10 ug/mL at 28 degC
In short: (§3)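 Rape seeds soaked 4 h in distilled water, then 15 per 6 cm dish on filter paper wetted with 2 mL aqueous test solution (emulsified if needed); germinated 65 h at 28 ± 1 °C in darkness. Mean length of 10 roots per dish measured; percentage inhibition calculated against distilled-water check.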

Corynespora cassiicola = assay: Fungicidal activity against Corynespora cassiicola in cucumber plant two seed leaves stage assessed as control efficacy from disease indices at 500 ug/mL at 18 to 30 degC and above 80%RH relative to control; settings: read-out: GI; in short: as §2
[3] = test system: Brassica rapa subsp. oleifera; assay: Herbicidal activity against Brassica rapa subsp. oleifera assessed as inhibition of root growth at 100 ug/mL at 28 degC; in short: as §3
Echinochloa crus-galli [4] = assay: Herbicidal activity against Echinochloa crus-galli (barnyard grass) assessed as inhibition of seedling growth at 100 ug/mL at 28 degC; in short: as §1
[5] = test system: Pseudomonas amygdali pv. lachrymans; assay: Fungicidal activity against Pseudomonas syringae pv. lachrymans in cucumber plant two seed leaves stage assessed as control efficacy from disease indices at 500 ug/mL at 18 to 30 degC and above 80%RH relative to control; settings: read-out: GI; in short: as §2
[6] = test system: Pseudoperonospora cubensis; assay: Fungicidal activity against Pseudoperonospora cubensis in cucumber plant two seed leaves stage assessed as control efficacy from disease indices at 500 ug/mL at 18 to 30 degC and above 80%RH relative to control; settings: read-out: GI; in short: as §2

| Structure (SMILES) | inhibition at 10 µg/mL (Echinochloa crus-galli [1]) | inhibition of growth at 500 µg/mL (Ascochyta) | inhibition of growth at 500 µg/mL (Sclerotinia sclerotiorum) | inhibition at 10 µg/mL [2] | inhibition of growth at 500 µg/mL (Corynespora cassiicola) | inhibition at 100 µg/mL [3] | inhibition at 100 µg/mL (Echinochloa crus-galli [4]) | inhibition of growth at 500 µg/mL [5] | inhibition of growth at 500 µg/mL [6] |
| --- | --- | --- | --- | --- | --- | --- | --- | --- | --- |
| FC(F)(F)c1nn(CN2CCN(Cn3nc(C(F)(F)F)n(/N=C/c4ccccc4)c3=S)CC2)c(=S)n1/N=C/c1ccccc1 | 16.2% | 25.6% | 67.6% | 0% | 70.9% | 35.1% | 25.1% | 56.4% | 78.9% |
| Fc1ccccc1/C=N/n1c(C(F)(F)F)nn(CN2CCN(Cn3nc(C(F)(F)F)n(/N=C/c4ccccc4F)c3=S)CC2)c1=S | 10.7% | 86.5% | 25.9% | 0% | 84.7% | 4.3% | 26.6% | 6.8% | 79.9% |
| COc1ccc(/C=N/n2c(C(F)(F)F)nn(CN3CCN(Cn4nc(C(F)(F)F)n(/N=C/c5ccc(OC)cc5)c4=S)CC3)c2=S)cc1 | 5.5% | 89.7% | 62% | 0% | 44.1% | 29.5% | 25.5% | 55.6% | 84.5% |
| Cc1ccc(/C=N/n2c(C(F)(F)F)nn(CN3CCN(Cn4nc(C(F)(F)F)n(/N=C/c5ccc(C)c(C)c5)c4=S)CC3)c2=S)cc1C | 1.5% | 26% | 32.7% | 0% | 67.4% | 27.4% | 28% | 36.7% | 78.7% |
| Fc1ccccc1/C=N/n1c(C(F)(F)F)nn(CN2CCN(c3ncccn3)CC2)c1=S | 9.9% | 61.3% | 47.3% | 70.8% | 40.3% | 74.5% | 15.3% | 45.4% | 64.9% |
| COc1ccc(/C=N/n2c(C(F)(F)F)nn(CN3CCN(c4ncccn4)CC3)c2=S)cc1 | 0% | 73.4% | 75.3% | 53.5% | 73.4% | 78.8% | 18.6% | 68.1% | 79.5% |
| Cc1ccnc(N2CCN(Cn3nc(C(F)(F)F)n(/N=C/c4ccccc4)c3=S)CC2)n1 | 8.7% | 62.4% | 36.8% | 0% | 49.2% | 12.5% | 15.3% | 20.4% | 78.6% |
| Cc1ccnc(N2CCN(Cn3nc(C(F)(F)F)n(/N=C/c4ccccc4F)c3=S)CC2)n1 | 0% | 57.8% | 52.2% | 0% | -5.3% | 24.4% | 8% | 62.3% | 75.5% |
| COc1ccc(/C=N/n2c(C(F)(F)F)nn(CN3CCN(c4nccc(C)n4)CC3)c2=S)cc1 | 15.3% | 67.7% | 50.9% | 0% | 52.8% | 30.3% | 34.3% | 30.6% | 72.5% |
| Cc1ccnc(N2CCN(Cn3nc(C(F)(F)F)n(/N=C/c4ccc(C)c(C)c4)c3=S)CC2)n1 | 0% | 70% | 51.9% | 0% | 38.7% | 11.2% | 27.8% | 22% | 69.5% |
| Cc1ccnc(N2CCN(Cn3nc(C(F)(F)F)n(/N=C/c4ccc(Cl)cc4)c3=S)CC2)n1 | 10.2% | 61.3% | 70.3% | 0% | 71.1% | 68.6% | 96.7% | 21.1% | 91.2% |
